# High-throughput results (PubChem BioAssay)
# DSG3 Ab inh: human desmoglein-3 autoantibody binding inhibition; P32926; DSG3-coupled beads, scFv-anti-DSG3-GFP binding, flow cytometry; hits give low values; binding (percent of control), % at 10 µM; 0.48% of 310,000 active; AID 588358;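 active = binding more than 3 SD below its plate's average and above zero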;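 note: hits lower antibody fragment binding to DSG3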
# CHT block: inhibitors of human choline transporter CHT | Q9GZV3 | CHT-expressing cells, membrane potential dye, choline response; hits give low values | B-score at 10 µM | 0.86% of 310,000 active | AID 488975;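 active = B-score over 3 SD under the library average, and starting fluorescence ratio not unusually high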;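 note: choline stimulus applied at its EC90 after an EC20 pre-addition; B-score computed on integrated fluorescence ratio after choline addition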
# Target sequence (Q9GZV3 whole entry, looked up): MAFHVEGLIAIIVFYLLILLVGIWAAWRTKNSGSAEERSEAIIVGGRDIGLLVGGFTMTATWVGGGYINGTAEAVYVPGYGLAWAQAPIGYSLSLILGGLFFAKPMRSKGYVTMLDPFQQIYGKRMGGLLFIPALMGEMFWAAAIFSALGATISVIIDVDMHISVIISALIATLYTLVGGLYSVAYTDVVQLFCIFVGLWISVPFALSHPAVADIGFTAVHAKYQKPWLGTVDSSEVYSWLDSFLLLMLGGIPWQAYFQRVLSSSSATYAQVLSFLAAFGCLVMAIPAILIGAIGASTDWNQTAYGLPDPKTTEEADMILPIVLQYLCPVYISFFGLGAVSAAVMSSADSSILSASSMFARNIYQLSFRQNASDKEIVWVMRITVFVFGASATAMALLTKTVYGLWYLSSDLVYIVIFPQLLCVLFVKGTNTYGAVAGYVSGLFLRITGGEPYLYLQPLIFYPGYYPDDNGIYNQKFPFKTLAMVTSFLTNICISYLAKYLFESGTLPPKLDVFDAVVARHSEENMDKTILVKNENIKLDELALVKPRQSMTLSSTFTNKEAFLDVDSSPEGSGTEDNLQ
# T cell modulator: T cell immune modulators affecting CD8 T cell-vesicle binding | 2C CD8+ T cell-vesicle binding, flow cytometry; hits give low values | response (vesicle binding), % at 7 µM | 0.068% of 330,000 active;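 active = response, share of CD8 T cells binding vesicles, and their 90th percentile fluorescence all below set limits, cut at about 80% in these data, passing the limit was not always enough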;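 note: values below 100% mean blocked vesicle binding to the CD8+ T cells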
#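 Also added: QL9-peptide-loaded Drosophila micro-vesicles bearing Ld, ICAM-1 and B7-1; Test system: purified 2C TCR transgenic mouse naive CD8+ T cells; Measured by: cytometric PE anti-B7-1 and Alexa647 anti-CD8 signals after 1% paraformaldehyde fixation; Timing: binding step 1.5 h, 37 °C, antibody labelling 20 min, ice.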
# GPR7 antag: antagonists of human GPR7 (neuropeptides B/W receptor 1); GPR7-expressing cells, fluorescence antagonist assay; 1.1% of 290,000 active; AID 1861; inhibition, % at 4.4 µM; in the data active = inhibition above about 16%, passing the limit was not always enough;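 note: cells stimulated with the agonist NPW; 0% = agonist with vehicle and 100% = vehicle without agonist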
# p-CIP stab down: lowers stability of the mouse p/CIP coactivator protein; Q05BA5; F442A p/CIP-EGFP cells, EGFP fluorescence, 16 h; decrease of EGFP signal, % at 10 µM; 0.01% of 290,000 active; AID 1984;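 active = EGFP signal decrease of at least 30% at 10 µM or well 3 SD below plate mean, unless failing retest; inactive = the rest, including hits failing retest or dose response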
# CHT allo act: allosterically activates the human high affinity choline transporter; Q9GZV3; CHT-expressing cells, membrane potential dye, choline EC20; hits give high values; LV-AA mutant CHT in HEK293 cells; B-score at 10 µM; 0.49% of 310,000 active; AID 488977;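 active = initial fluorescence not abnormally high and integrated response B-score, plate-corrected, over 3 SD above library mean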
# The depositor's hits bear a star; i = inactive; ? = inconclusive; · = no result given. A selection: hits, their analogues and other compounds. The true share with any hit is near 2.3%.
SMILES,DSG3 Ab inh,CHT block,T cell modulator,GPR7 antag,p-CIP stab down,CHT allo act
O=C(Nc1cc(Cl)ccc1Cl)c1ccc(OC(=O)c2ccco2)cc1,65*,i,190,-7,-8,i
C[C@H](N)C(=O)OCc1ccc([N+](=O)[O-])cc1,101,i,272,-15,-16,i
CCOc1ccccc1NC(=O)NC(C)c1ccc2c(c1)OCO2 (centres undefined),·,i,197,-21,-15,i
Cc1cc(Cl)c(OCCCN2CCCCC2)c(Br)c1,104,i,72*,-1,-3,i
O=C(COC(=O)c1ccc(Cl)cc1[N+](=O)[O-])NC(=O)c1ccccc1,49*,i,126,4,-7,i
CC1CCCC(C)N1CCCNC(=O)CN1C(=O)COc2ccc(S(=O)(=O)N3CCOCC3)cc21 (centres undefined),?,i,229,-4,0,i
COc1ccc(C(CC(=O)NCc2ccco2)c2ccc(F)cc2)cc1 (centres undefined),31*,i,229,-6,-4,i
OC(CNCCc1ccccc1)COc1ccc(OCC(O)CNCCc2ccccc2)cc1 (centres undefined),96,i,209,32*,0,i
CSc1ccc(COC(=O)c2cc([N+](=O)[O-])ccc2N2CCOCC2)cc1,98,i,236,·,·,6.3*
Cc1nc(NC(=O)C(C)(C)C)sc1-c1csc(N)n1,99,·,·,·,·,·
CC(=O)C1=C(O)CC(c2ccccc2)CC1=NCCc1c(C)[nH]c2ccc(C)cc12 (centres undefined),-12*,i,576,-4,-10,i
Cc1cc(C)c2nc(C(F)(F)F)c(C#N)c(N)c2c1,104,i,282,-9,-10,i
CCN(CC)CCN(C(=O)C1=COCCO1)c1nc2cc(C)cc(C)c2s1,·,-6*,325,11,1,i
COc1ccc(-c2cn3c(C)c(C(=O)NC(C)(C)C)sc3n2)cc1,109,i,332,-2,-5,i
CC1Cc2ccccc2N1C(=O)COC(=O)c1ccc([N+](=O)[O-])o1 (centres undefined),104,·,355,·,·,·
Cc1ccc(NC(=O)CSc2nc(N)cc(N)n2)cc1S(=O)(=O)N1CCOCC1,100,i,413,20*,12,i
CCNc1oc(COc2cccc(C)c2)nc1C#N,107,i,544,-4,-4,i
Cc1nnc(SCC(=O)Nc2ccc3c(c2)OCCO3)n1N,108,i,280,-7,-13,i
CC(C)Sc1ccc(C(=O)Nc2ccc(F)cc2F)cn1,68*,i,126,11,-10,i
CC(C)NC(=O)C1CCN(Cc2cccc(OCc3ccccc3)c2)CC1,83*,·,·,·,·,·
COCCN(C(=O)CCC(=O)Nc1cccnc1)C(C(=O)NC1CCCCC1)c1ccccc1 (centres undefined),82*,i,333,7,4,i
CCc1c(O)nc2ccccn2c1=O,104,i,245,-6,-8,i
CC(C)N(Cc1ccccc1)S(=O)(=O)c1ccc(-n2cccn2)cc1,100,·,·,·,·,·
O=S(=O)(NCc1ccccc1)c1ccc(S(=O)(=O)N(Cc2ccccn2)Cc2ccco2)cc1,76*,i,266,1,-12,i
Cc1cccc(OCC(=O)NC(=S)Nc2ccc(S(=O)(=O)NC3CCCCC3)cc2)c1,63*,i,499,15,-10,i
SMILES,DSG3 Ab inh,CHT block,T cell modulator,GPR7 antag,p-CIP stab down,CHT allo act
Cc1cc(C(=O)N2CCN(C/C=C/c3ccccc3)CC2)cs1,108,i,400,20*,-6,i
O=C(C[C@@H]1C/C=C\C[C@@H](NC(=O)OCC2c3ccccc3-c3ccccc32)C(=O)OCCNC1=O)N[C@@H](CO)Cc1ccccc1,99,·,848,·,·,·
C/C(=N\OC(=O)c1cccc(C)c1)c1sc(-c2ccccc2)nc1C,-28*,i,392,-14,-2,i
CC(C)(C)CC(C)(C)NC(=S)NC1CCN(Cc2ccccc2)CC1,84,i,365,27*,-20,i
COC(=O)c1ccc(CSc2ccccc2NC(=S)Nc2cccc(C(F)(F)F)c2)o1,102,·,·,·,·,·
Cc1cc(C)c(NC(=S)NC(=O)c2ccc(-c3ccccc3)cc2)c(C)c1,41*,i,936,-6,0,i
O=C(NCc1cccnc1)/C(=C\c1ccc(-c2cccc(Cl)c2)o1)S(=O)(=O)c1ccccc1,129,i,627,20*,4,i
CCOC(=O)CN(C(=O)c1snc(C(N)=O)c1N)C(C(=O)NCCC(C)C)c1ccc(C)cc1 (centres undefined),98,·,·,·,·,·
COc1ccc(OCC(=O)Nc2c(C(=O)N3CCC(N4CCCCC4)CC3)oc3ccccc23)cc1,·,i,464,1,3,i
CCN(CC(=O)Nc1c(F)cccc1F)C(=O)/C=C/c1ccc2ccccc2n1,77*,i,327,·,·,i
O=C(COc1cccc2ccccc12)Nc1ccc(Cl)cc1C(=O)O,103,-7.3*,311,-3,0,i
O=C(CSc1nc2ccccc2c(=O)n1CCCN1CCOCC1)Nc1ccc(F)c(Cl)c1,107,·,299,·,·,·
CN(C)C1(CNC(=O)C2CCN(S(=O)(=O)c3cc(Cl)ccc3Cl)CC2)CCCCC1,110,i,522,0,-22,i
O=c1[nH]cc(S(=O)(=O)N2CCN(c3ccccc3F)CC2)c(=O)[nH]1,96,·,·,·,·,·
CC(NC(=O)CSc1nc2sc3c(c2c(=O)n1-c1ccccc1)CCCC3)c1ccccc1 (centres undefined),79*,i,218,-1,-21,i
Cc1[nH]c2ccccc2c1/C=N/NC(=O)c1cccc([N+](=O)[O-])c1,60*,i,524,3,-8,i
CC[N+](C)(C)CCN(Cc1ccc(Cl)cc1)c1ccccn1,100,i,405,14,5,i
CCCCn1c(N)c(N(CCOC)C(=O)CCS(=O)(=O)c2ccc(C)cc2)c(=O)[nH]c1=O,101,·,·,·,·,·
Cn1c(SCc2cccc(F)c2)nnc1-c1ccccn1,103,i,148,0,-2,i
O=C(Nc1scc(-c2ccccc2)c1C(=O)O)c1ccco1,93,i,404,-13,-6,i
COc1cccc(OC)c1OCCCc1c(C)n[nH]c1C,102,i,363,16*,2,i
COc1ccccc1C(=O)COC(=O)C(CCSC)NC(=O)COc1ccccc1 (centres undefined),98,i,95,·,·,i
Brc1ccc(CSc2nnc(-c3cccnc3)o2)cc1,90,-6.3*,208,13,-9,i
CC(C)(C)C(=O)N1CCN(c2ccnc3cc(Cl)ccc23)CC1,110,i,670,2,8,i
CCCc1nnc(NC(=O)c2cc3ccccc3oc2=O)s1,113,i,464,9,2,i
Cc1cc(Nc2ccc3c(c2)OCCO3)n2ncnc2n1,90,i,166,17*,-3,i
O=C(NCCc1cn2ccsc2n1)C1CCCCC1,111,i,i,-9,-23,i
COCCOC(=O)c1[nH]c2c(c1C)C(=O)CC(c1ccc(N(C)C)cc1)C2 (centres undefined),·,i,457,0,-1,i
